# Results published in ChEMBL document CHEMBL2029265, “2-(Pyrrolidin-1-yl)ethyl-3,4-dihydroisoquinolin-1(2H)-one derivatives as potent and selective histamine-3 receptor antagonists” (J Med Chem, 2012).
# pIC50, pKi: −log10 of the molar value. The source made the active and inactive calls. The rule behind the calls is not given here.
# Legend:
# Histamine H3 receptor [1] = molecular target: T1, Histamine H3 receptor (Homo sapiens, UniProt Q9Y5N1); test: Displacement of [3H]-(R)-alpha-methylhistamine from human H3 receptor expressed in HEK293T cells after 120 mins by scintillation counting; type: cell-based, HEK-293T
# T1 sequence (Q9Y5N1 whole entry): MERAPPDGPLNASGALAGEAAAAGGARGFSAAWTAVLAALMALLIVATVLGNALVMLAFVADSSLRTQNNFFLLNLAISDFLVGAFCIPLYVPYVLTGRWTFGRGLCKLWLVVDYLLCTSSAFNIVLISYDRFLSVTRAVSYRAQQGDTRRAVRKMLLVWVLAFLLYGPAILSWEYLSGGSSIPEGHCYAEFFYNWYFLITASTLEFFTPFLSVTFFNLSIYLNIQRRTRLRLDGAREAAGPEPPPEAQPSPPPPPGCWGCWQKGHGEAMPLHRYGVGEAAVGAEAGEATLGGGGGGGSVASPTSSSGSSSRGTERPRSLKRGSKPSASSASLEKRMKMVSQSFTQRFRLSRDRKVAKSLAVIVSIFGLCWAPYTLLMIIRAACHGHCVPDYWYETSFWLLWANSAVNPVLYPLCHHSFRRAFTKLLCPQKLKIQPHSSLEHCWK
# hERG (KCNH2) = hERG (KCNH2) (Homo sapiens, UniProt Q12809); test: Inhibition of human ERG at 10 uM by IonWorks assay
# hERG (KCNH2), sequence (Q12809 whole entry): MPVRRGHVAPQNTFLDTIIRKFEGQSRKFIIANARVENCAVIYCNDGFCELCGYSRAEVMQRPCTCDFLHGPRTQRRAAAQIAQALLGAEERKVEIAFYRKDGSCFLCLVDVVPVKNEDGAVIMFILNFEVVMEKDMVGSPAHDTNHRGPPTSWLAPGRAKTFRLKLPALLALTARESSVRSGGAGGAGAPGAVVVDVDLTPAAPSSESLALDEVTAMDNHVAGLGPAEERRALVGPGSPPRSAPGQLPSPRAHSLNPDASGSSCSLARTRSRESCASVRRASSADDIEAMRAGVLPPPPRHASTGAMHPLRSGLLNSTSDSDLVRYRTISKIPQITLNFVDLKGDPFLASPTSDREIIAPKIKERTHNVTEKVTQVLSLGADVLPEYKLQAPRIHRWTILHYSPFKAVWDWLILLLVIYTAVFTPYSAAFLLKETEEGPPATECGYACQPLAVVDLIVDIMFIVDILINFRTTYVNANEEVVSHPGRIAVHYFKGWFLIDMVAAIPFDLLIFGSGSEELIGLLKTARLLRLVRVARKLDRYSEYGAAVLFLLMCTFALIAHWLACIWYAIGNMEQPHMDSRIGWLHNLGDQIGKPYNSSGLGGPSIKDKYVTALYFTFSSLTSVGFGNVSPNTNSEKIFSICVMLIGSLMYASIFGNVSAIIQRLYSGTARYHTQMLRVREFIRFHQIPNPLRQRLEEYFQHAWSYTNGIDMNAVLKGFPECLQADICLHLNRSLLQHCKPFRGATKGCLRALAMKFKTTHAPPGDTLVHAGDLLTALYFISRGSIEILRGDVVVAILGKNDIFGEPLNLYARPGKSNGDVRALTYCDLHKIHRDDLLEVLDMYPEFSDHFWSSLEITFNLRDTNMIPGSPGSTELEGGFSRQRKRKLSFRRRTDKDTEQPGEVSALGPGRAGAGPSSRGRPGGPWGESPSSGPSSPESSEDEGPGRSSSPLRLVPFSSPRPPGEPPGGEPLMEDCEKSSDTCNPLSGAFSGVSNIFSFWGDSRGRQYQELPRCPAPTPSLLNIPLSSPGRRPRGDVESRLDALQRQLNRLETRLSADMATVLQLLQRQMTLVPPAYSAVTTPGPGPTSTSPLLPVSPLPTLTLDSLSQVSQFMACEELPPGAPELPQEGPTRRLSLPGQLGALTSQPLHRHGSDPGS
# Histamine H1 receptor = Histamine H1 receptor (Homo sapiens, UniProt P35367); test: Binding affinity to H1 receptor
# Histamine H2 receptor = Histamine H2 receptor (Homo sapiens, UniProt P25021); test: Binding affinity to H2 receptor
# Histamine H2 receptor, sequence (P25021 whole entry): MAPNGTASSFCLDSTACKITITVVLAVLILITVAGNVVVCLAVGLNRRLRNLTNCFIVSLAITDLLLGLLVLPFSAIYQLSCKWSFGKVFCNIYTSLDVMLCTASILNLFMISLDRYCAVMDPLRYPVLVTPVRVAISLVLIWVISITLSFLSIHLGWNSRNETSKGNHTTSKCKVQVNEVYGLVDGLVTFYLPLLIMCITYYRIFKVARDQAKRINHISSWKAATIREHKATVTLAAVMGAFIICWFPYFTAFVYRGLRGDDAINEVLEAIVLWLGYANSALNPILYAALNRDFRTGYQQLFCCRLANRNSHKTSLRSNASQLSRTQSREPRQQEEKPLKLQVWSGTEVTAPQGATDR
# [2] = molecular target: T2, 5-hydroxytryptamine receptor 1A (Homo sapiens, UniProt P08908); test: Binding affinity to 5-HT1A receptor
# T2 sequence (P08908 whole entry): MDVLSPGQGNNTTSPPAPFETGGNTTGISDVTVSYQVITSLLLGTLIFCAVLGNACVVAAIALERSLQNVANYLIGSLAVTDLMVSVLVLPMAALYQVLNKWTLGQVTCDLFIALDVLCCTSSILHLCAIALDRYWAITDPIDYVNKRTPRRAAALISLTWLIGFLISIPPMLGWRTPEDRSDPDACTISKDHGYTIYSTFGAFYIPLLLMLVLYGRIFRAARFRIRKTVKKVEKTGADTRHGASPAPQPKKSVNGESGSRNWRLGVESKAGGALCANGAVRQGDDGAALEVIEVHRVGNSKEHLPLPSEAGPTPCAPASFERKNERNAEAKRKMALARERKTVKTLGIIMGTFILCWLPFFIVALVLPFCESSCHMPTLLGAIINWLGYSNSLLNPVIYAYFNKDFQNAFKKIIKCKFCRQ
# [3] = molecular target: 5-hydroxytryptamine receptor 2B (Homo sapiens, UniProt P41595); test: Binding affinity to 5-HT2B receptor
# [4] = molecular target: 5-hydroxytryptamine receptor 6 (Homo sapiens, UniProt P50406); test: Binding affinity to 5-HT6 receptor
# 5-hydroxytryptamine receptor 6, sequence (P50406 whole entry): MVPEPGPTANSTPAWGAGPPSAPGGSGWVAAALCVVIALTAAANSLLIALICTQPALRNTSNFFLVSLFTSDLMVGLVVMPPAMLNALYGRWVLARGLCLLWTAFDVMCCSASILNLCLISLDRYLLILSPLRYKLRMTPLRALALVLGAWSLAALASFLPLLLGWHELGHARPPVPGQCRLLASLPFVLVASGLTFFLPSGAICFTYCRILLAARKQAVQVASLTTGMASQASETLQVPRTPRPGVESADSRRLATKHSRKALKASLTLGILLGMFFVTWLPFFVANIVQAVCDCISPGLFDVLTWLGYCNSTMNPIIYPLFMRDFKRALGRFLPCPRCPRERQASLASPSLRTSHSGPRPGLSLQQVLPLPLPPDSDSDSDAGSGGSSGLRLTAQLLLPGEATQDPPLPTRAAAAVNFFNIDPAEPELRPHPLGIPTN
# D(2) dopamine receptor = D(2) dopamine receptor (Homo sapiens, UniProt P14416); test: Binding affinity to D2 receptor
# D(2) dopamine receptor, sequence (P14416 whole entry): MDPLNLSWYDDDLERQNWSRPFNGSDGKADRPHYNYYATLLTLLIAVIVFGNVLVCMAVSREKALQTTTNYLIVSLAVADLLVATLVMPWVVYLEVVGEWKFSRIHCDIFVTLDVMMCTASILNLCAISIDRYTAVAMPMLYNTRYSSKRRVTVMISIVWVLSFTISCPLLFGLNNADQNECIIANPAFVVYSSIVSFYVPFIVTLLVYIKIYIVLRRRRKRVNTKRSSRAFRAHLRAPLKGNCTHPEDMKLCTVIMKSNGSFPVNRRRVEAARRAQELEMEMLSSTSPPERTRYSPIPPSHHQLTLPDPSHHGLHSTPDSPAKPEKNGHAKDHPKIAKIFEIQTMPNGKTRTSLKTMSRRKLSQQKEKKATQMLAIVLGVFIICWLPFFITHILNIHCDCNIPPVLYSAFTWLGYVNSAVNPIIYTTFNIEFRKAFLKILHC
# [5] = molecular target: T3, Alpha-2A adrenergic receptor (Homo sapiens, UniProt P08913); test: Binding affinity to alpha-2A receptor
# T3 sequence (P08913 whole entry): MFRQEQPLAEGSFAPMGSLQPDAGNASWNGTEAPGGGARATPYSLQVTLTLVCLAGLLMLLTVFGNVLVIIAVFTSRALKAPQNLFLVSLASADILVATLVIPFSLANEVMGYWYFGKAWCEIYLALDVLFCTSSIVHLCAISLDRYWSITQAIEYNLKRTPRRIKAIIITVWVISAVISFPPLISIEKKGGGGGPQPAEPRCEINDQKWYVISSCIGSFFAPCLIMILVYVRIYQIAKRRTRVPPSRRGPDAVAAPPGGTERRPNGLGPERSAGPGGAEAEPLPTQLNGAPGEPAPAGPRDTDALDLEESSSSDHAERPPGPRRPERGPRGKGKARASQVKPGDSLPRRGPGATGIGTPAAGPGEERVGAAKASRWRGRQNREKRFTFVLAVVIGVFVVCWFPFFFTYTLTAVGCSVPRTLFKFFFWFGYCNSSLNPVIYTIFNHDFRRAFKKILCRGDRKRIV
# [6] = molecular target: Sodium-dependent serotonin transporter (Homo sapiens, UniProt P31645); test: Binding affinity to 5-HT transporter
# [7] = molecular target: Sodium-dependent dopamine transporter (Homo sapiens, UniProt Q01959); test: Binding affinity to DAT
# Sodium-dependent dopamine transporter, sequence (Q01959 whole entry): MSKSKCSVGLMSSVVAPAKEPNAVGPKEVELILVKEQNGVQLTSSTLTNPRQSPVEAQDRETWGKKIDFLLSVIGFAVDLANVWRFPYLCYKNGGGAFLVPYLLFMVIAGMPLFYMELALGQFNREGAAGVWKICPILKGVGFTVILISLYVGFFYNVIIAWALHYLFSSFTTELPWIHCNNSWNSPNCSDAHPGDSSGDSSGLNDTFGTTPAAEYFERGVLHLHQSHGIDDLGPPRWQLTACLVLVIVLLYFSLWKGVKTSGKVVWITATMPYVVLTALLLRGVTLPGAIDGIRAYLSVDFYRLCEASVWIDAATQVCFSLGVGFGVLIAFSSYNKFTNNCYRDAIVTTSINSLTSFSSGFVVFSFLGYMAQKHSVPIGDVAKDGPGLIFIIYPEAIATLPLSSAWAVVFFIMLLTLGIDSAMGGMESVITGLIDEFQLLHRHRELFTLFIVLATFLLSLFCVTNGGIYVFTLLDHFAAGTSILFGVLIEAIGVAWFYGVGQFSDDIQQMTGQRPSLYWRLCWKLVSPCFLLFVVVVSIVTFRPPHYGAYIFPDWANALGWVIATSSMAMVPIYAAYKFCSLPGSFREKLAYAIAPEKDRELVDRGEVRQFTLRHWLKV
# Histamine H3 receptor [8] = molecular target: Histamine H3 receptor (Rattus norvegicus, UniProt Q9QYN8); test: Displacement of [3H]-(R)-alpha-methylhistamine from rat H3 receptor expressed in HEK293T cells after 120 mins by scintillation counting; type: cell-based, HEK-293T
# Rattus norvegicus = test: Inhibition of (R)-alpha-methylhistamine-induced water consumption in rat dispogenia model at 3 to 10 mg/kg, ip administered 30 mins prior (R)-alpha-methylhistamine challenge measured over 1 hr; type: functional, organism-based
# Method in brief: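 Rat dipsogenia model: test article was given ip at 3 or 10 mg/kg 30 min before the H3 agonist (R)-α-methylhistamine. Water consumed during the 1 h after agonist dosing was recorded and compared with vehicle and agonist-alone groups (p < 0.05).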
# Histamine H3 receptor [9] = molecular target: T1, Histamine H3 receptor; test: Inverse agonist activity at human H3 receptor expressed in HEK293T cells assessed as inhibition of {35S]GTPgamma binding; type: cell-based; conditions: HEK-293T
# Method in brief: (§1)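 Basal [35S]GTPγS binding was measured in membranes from HEK cells expressing human H3 receptor, across a range of concentrations. EC50 and maximal inhibition relative to basal binding were derived.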
# Histamine H3 receptor [10] = molecular target: T1, Histamine H3 receptor; test: Inverse agonist activity at human H3 receptor expressed in HEK293T cells assessed as inhibition of {35S]GTPgamma binding relative to basal level; type: cell-based; conditions: HEK-293T, concentration not given here; method in brief: as §1
# [11] = molecular target: Voltage-gated inwardly rectifying potassium channel KCNH2 (Homo sapiens, UniProt Q12809); test: Inhibition of human ERG by IonWorks assay
# Voltage-gated inwardly rectifying potassium channel KCNH2, sequence (Q12809 whole entry): as the sequence (Q12809 whole entry) above
compound,measurement,setting,value
C[C@@H]1CCCN1CCN1CCc2ccc(-c3ccc(C#N)cc3)cc2C1=O,pKi,Histamine H3 receptor [1],8.62
same,inhibition at 10 µM,hERG (KCNH2),98%
C[C@@H]1CCCN1CCN1CCc2cc(-c3ccc(C(=O)N4CCCC4)cc3)ccc2C1=O,pKi,Histamine H3 receptor [1],9.70
same,pKi,Histamine H1 receptor,5.06
same,pKi,Histamine H2 receptor,< 5.00
same,pKi,[2],4.91
same,pKi,[3],< 5.00
same,pKi,[4],< 5.00
same,pKi,D(2) dopamine receptor,< 5.00
same,pKi,[5],< 5.52
same,pKi,[6],6.09
same,pKi,[7],< 5.00
O=C1c2ccc(-c3cccc(C(F)(F)F)c3)cc2CCN1CCN1CCCC1,pKi,Histamine H3 receptor [1],8.19
same,pKi,Histamine H3 receptor [8],6.74
CN(C)C(=O)c1ccc(-c2ccc3c(c2)CCN(CCN2CCCC2)C3=O)cc1,inhibition,Rattus norvegicus,Active
same,Activity,Histamine H3 receptor [9],Dose-dependent effect
same,inhibition,Histamine H3 receptor [10],65%
C[C@@H]1CCCN1CCN1CCc2cc(-c3ccc(C#N)cc3)ccc2C1=O,pKi,Histamine H3 receptor [8],8.24
same,pIC50,[11],6.85
O=C(c1ccc(-c2ccc3c(c2)CCN(CCN2CCCC2)C3=O)cc1)N1CCCC1,pKi,Histamine H3 receptor [1],8.62
C[C@@H]1CCCN1CCN1CCc2c(cccc2-c2ccc(C#N)cc2)C1=O,pKi,Histamine H3 receptor [1],7.66
same,inhibition at 10 µM,hERG (KCNH2),96%
O=C1c2ccc(-c3cc(F)cc(F)c3)cc2CCN1CCN1CCCC1,pKi,Histamine H3 receptor [1],8.05
same,pKi,Histamine H3 receptor [8],6.84
O=C1c2ccc(-c3cccc(F)c3)cc2CCN1CCN1CCCC1,pKi,Histamine H3 receptor [1],7.94
same,pKi,Histamine H3 receptor [8],6.79
N#Cc1ccc(-c2ccc3c(c2)CCN(CCN2CCCC2)C3=O)cc1,pKi,Histamine H3 receptor [1],8.41
same,pKi,Histamine H3 receptor [8],7.60
C[C@@H]1CCCN1CCN1CCc2cc(-c3ccc(F)cc3)ccc2C1=O,pKi,Histamine H3 receptor [1],8.92
same,pKi,Histamine H3 receptor [8],7.64
same,pIC50,[11],6.52
O=C(NC1CC1)c1ccc(-c2ccc3c(c2)CCN(CCN2CCCC2)C3=O)cc1,pKi,Histamine H3 receptor [1],8.57
same,pIC50,[11],4.96
C[C@@H]1CCCN1CCN1CCc2cc(Oc3ccc(C#N)nc3)ccc2C1=O,pKi,Histamine H3 receptor [1],9.52
same,inhibition at 10 µM,hERG (KCNH2),99%
O=C1c2ccc(-c3ccc(F)cc3)cc2CCN1CCN1CCCCC1,pKi,Histamine H3 receptor [1],8.11
C[C@@H]1CCCN1C(=O)c1ccc(-c2ccc3c(c2)CCN(CCN2CCCC2)C3=O)cc1,pKi,Histamine H3 receptor [1],8.77
same,pIC50,[11],4.98
same,pKi,Histamine H1 receptor,< 5.00
same,pKi,Histamine H2 receptor,< 5.00
same,pKi,[2],5.01
same,pKi,[3],< 5.00
same,pKi,[4],< 5.00
same,pKi,D(2) dopamine receptor,< 5.00
same,pKi,[5],< 5.52
same,pKi,[6],6.49
same,pKi,[7],< 5.00
O=C(NC1CCC1)c1ccc(-c2ccc3c(c2)CCN(CCN2CCCC2)C3=O)cc1,pKi,Histamine H3 receptor [1],8.68
same,pIC50,[11],5.60
O=C1c2ccc(-c3ccc(OC(F)(F)F)cc3)cc2CCN1CCN1CCCC1,pKi,Histamine H3 receptor [1],7.83
same,pKi,Histamine H3 receptor [8],6.75
O=C1c2ccc(-c3ccccc3)cc2CCN1CCN1CCCC1,pKi,Histamine H3 receptor [1],7.94
same,pKi,Histamine H3 receptor [8],6.84
O=C1c2ccc(-c3cccc(OC(F)(F)F)c3)cc2CCN1CCN1CCCC1,pKi,Histamine H3 receptor [1],7.55
same,pKi,Histamine H3 receptor [8],6.56
O=C1c2ccc(-n3cnc4ccccc43)cc2CCN1CCN1CCCC1,pKi,Histamine H3 receptor [1],9.10
same,pKi,Histamine H3 receptor [8],6.76
N#Cc1ccc(-c2ccc3c(c2)CCN(CCCN2CCCC2)C3=O)cc1,pKi,Histamine H3 receptor [1],8.16
same,pKi,Histamine H3 receptor [8],6.57
CCNC(=O)c1ccc(-c2ccc3c(c2)CCN(CCN2CCC[C@H]2C)C3=O)cc1,pKi,Histamine H3 receptor [1],9.00
same,pIC50,[11],5.13
same,pKi,Histamine H1 receptor,5.14
same,pKi,Histamine H2 receptor,< 5.00
same,pKi,[2],5.00
same,pKi,[3],< 5.00
same,pKi,[4],< 5.00
same,pKi,D(2) dopamine receptor,< 5.00
same,pKi,[5],< 5.52
same,pKi,[6],6.52
same,pKi,[7],< 5.00
CN(C)C(=O)c1ccc(-c2ccc3c(c2)CCN(CCN2CCCC2)C3=O)c(F)c1,pKi,Histamine H3 receptor [1],8.51
same,pIC50,[11],4.49
NC(=O)c1ccc(-c2ccc3c(c2)CCN(CCN2CCCC2)C3=O)cc1,pKi,Histamine H3 receptor [1],8.22
same,inhibition at 10 µM,hERG (KCNH2),14%
